Laboratory results taken from ChEMBL document CHEMBL2216748 (J Med Chem, 2012).
Calls of active or inactive are those of the source. The calls are words filed in the database; no cut-off is given here.

Experiments:
[1] = target: T1, Ribosyldihydronicotinamide dehydrogenase [quinone] (Homo sapiens) (UniProt P16083); test: Displacement of (S)-N4-(3-(3-(2-((4-carbamimidoylphenylamino)methyl)-1-methyl-N-(pyridin-2-yl)-1H-benzo[d]imidazole-5-carboxamido)propanamido)propyl)-N1-(15-oxo-19-((3aS,4S,6aR)-2-oxohexahydro-1H-thieno[3,4-d]imidazol-4-yl)-4,7,10-trioxa-14-azanonadecyl)-2-(4-(3-(trifluoromethyl)-3H-diazirin-3-yl)benzamido)succinamide from NQO2 in human HepG2 cell lysate after 1 hr by capture compound based LC/MS analysis
T1 sequence (whole entry): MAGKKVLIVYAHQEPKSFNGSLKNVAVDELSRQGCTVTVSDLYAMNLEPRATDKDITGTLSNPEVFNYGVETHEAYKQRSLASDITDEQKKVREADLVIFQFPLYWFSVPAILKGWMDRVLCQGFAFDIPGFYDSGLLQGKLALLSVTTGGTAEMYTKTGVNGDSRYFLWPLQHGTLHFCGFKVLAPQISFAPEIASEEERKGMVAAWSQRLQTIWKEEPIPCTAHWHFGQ
Outline: (§1)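 Capture compound MS: 400 μg HepG2 or K562 lysate in capture buffer, precleared with streptavidin beads 30 min at 4 °C. Competition controls preincubated 30 min at 4 °C with free drug (10 μL of 1 mM). Capture compound (10 μL of 50 μM) equilibrated 1 h at 4 °C, UV-irradiated 10 min, streptavidin bead pulldown, on-bead trypsin digestion, nanoLC-MS/MS. Spectral counts compared capture vs competition (t test). HepG2 in quadruplicate, K562 in duplicate.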

[2] = target: Histamine N-methyltransferase (Homo sapiens) (UniProt P50135); test: (§2) Displacement of 3-(1-methyl-N-(pyridin-2-yl)-2-((4-(N-((S)-6,9,25-trioxo-29-((3aS,4S,6aR)-2-oxohexahydro-1H-thieno[3,4-d]imidazol-4-yl)-8-(4-(3-(trifluoromethyl)-3H-diazirin-3-yl)benzamido)-14,17,20-trioxa-5,10,24-triazanonacosyl)carbamimidoyl)phenylamino)methyl)-1H-benzo[d]imidazole-5-carboxamido)propanoic acid from HNMT in human HepG2 cell lysate after 1 hr by capture compound based LC/MS analysis; assay type: cell-free; outline: as §1
Chain of Histamine N-methyltransferase (Homo sapiens) (P50135 whole entry): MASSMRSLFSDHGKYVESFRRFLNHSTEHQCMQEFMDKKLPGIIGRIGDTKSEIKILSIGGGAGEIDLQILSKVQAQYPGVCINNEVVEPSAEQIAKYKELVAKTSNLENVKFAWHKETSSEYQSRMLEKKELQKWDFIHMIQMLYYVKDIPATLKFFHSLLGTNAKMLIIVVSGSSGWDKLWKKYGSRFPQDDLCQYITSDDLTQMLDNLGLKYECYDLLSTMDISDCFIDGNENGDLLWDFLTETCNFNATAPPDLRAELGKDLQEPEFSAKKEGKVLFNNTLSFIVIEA

[3] = target: T2, Hypoxia up-regulated protein 1 (Homo sapiens) (UniProt Q9Y4L1); test: as §2, with “HYOU1” for “HNMT”; assay type: cell-free; outline: as §1
T2 sequence (whole entry): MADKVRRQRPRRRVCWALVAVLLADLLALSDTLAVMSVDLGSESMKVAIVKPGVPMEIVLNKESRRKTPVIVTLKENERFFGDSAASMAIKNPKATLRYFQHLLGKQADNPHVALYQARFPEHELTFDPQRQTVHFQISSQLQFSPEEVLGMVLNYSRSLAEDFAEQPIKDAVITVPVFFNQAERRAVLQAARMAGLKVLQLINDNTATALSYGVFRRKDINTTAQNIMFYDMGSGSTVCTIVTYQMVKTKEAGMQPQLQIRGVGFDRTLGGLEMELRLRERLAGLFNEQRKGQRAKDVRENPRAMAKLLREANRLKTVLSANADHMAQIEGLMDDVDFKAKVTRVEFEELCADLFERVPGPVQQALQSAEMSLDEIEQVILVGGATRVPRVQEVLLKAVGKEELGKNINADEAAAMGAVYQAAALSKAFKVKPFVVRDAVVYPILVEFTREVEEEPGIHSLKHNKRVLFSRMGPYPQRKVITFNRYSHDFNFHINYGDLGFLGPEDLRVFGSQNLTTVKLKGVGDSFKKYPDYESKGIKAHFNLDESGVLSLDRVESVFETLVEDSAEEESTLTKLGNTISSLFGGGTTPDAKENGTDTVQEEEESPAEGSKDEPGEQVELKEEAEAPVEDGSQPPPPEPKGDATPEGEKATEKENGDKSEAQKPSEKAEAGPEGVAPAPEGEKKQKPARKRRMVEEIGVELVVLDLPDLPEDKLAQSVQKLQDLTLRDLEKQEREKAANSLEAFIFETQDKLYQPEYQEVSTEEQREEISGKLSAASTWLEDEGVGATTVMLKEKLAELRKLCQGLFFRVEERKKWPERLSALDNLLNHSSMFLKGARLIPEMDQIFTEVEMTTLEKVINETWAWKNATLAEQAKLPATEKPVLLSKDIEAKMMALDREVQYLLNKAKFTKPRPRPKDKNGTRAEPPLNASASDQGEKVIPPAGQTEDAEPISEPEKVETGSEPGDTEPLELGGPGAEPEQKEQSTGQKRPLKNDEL

[4] = target: Heterogeneous nuclear ribonucleoproteins C1/C2 (Homo sapiens) (UniProt P07910); test: as §2, with “HNRPC” for “HNMT”; assay type: cell-free; outline: as §1
Chain of Heterogeneous nuclear ribonucleoproteins C1/C2 (Homo sapiens) (P07910 whole entry): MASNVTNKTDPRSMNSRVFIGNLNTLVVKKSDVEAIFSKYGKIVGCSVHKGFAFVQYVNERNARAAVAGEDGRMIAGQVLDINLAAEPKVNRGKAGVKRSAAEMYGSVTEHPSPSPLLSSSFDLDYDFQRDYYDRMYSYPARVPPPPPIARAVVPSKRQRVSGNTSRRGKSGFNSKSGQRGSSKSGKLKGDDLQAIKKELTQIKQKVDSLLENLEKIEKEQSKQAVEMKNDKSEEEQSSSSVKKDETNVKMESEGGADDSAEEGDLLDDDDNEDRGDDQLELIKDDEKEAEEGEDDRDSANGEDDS

[5] = target: Adenosine kinase (Homo sapiens) (UniProt P55263); test: as §2, with “ADK” for “HNMT”; assay type: cell-free; outline: as §1
Chain of Adenosine kinase (Homo sapiens) (P55263 2-362 limits assumed): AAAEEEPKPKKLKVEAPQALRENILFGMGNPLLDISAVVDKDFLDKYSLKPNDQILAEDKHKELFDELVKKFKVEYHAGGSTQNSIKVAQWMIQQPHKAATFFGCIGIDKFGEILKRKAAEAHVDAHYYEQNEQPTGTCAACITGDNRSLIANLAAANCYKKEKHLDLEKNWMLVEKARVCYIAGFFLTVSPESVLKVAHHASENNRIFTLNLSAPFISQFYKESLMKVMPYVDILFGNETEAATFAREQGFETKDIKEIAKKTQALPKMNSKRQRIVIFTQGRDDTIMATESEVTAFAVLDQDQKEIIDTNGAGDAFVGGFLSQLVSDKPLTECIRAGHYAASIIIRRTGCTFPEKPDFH

[6] = target: T1, Ribosyldihydronicotinamide dehydrogenase [quinone] (Homo sapiens); test: (§3) Displacement of (S)-N4-(4-(3-(2-((4-carbamimidoylphenylamino)methyl)-1-methyl-N-(pyridin-2-yl)-1H-benzo[d]imidazole-5-carboxamido)propanamido)butyl)-N1-(15-oxo-19-((3aS,4S,6aR)-2-oxohexahydro-1H-thieno[3,4-d]imidazol-4-yl)-4,7,10-trioxa-14-azanonadecyl)-2-(4-(3-(trifluoromethyl)-3H-diazirin-3-yl)benzamido)succinamide from NQO2 in human K562 cell lysate after 1 hr by capture compound based LC/MS analysis; assay type: cell-free; outline: as §1
[7] = target: T1, Ribosyldihydronicotinamide dehydrogenase [quinone] (Homo sapiens); test: (§4) Displacement of (S)-N4-(4-(3-(2-((4-carbamimidoylphenylamino)methyl)-1-methyl-N-(pyridin-2-yl)-1H-benzo[d]imidazole-5-carboxamido)propanamido)butyl)-N1-(15-oxo-19-((3aS,4S,6aR)-2-oxohexahydro-1H-thieno[3,4-d]imidazol-4-yl)-4,7,10-trioxa-14-azanonadecyl)-2-(4-(3-(trifluoromethyl)-3H-diazirin-3-yl)benzamido)succinamide from NQO2 in human HepG2 cell lysate at 100 uM after 1 hr by Western blot analysis; assay type: cell-free
Outline: (§5)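 NQO2 capture from HepG2 or K562 lysate, or from pooled human liver microsomes, with capture compound (1 h, 4 °C) after 30 min competitor preincubation. UV cross-linked 10 min and streptavidin pulldown. Detection by Western blot: anti-NQO2 1:500, then HRP anti-rabbit secondary 1:1000.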

[8] = target: T1, Ribosyldihydronicotinamide dehydrogenase [quinone] (Homo sapiens); test: as §4, with “K562” for “HepG2”; assay type: cell-free; outline: as §5
[9] = target: T1, Ribosyldihydronicotinamide dehydrogenase [quinone] (Homo sapiens); test: as §4, with “liver microsomes” for “HepG2 cell lysate at 100 uM”; conditions: Microsome; outline: as §5
[10] = target: T1, Ribosyldihydronicotinamide dehydrogenase [quinone] (Homo sapiens); test: (§6) Displacement of 3-(1-methyl-N-(pyridin-2-yl)-2-((4-(N-((S)-6,9,25-trioxo-29-((3aS,4S,6aR)-2-oxohexahydro-1H-thieno[3,4-d]imidazol-4-yl)-8-(4-(3-(trifluoromethyl)-3H-diazirin-3-yl)benzamido)-14,17,20-trioxa-5,10,24-triazanonacosyl)carbamimidoyl)phenylamino)methyl)-1H-benzo[d]imidazole-5-carboxamido)propanoic acid from NQO2 in human liver microsomes after 1 hr by Western blot analysis; conditions: Microsome; outline: as §5
[11] = target: T1, Ribosyldihydronicotinamide dehydrogenase [quinone] (Homo sapiens); test: as §3, with “from human recombinant” for “from”, “NQO2” for “NQO2 in human K562 cell lysate”, “silver staining-based SDS PAGE” for “capture compound based LC/MS”
Outline: (§7)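 Human recombinant NQO2 (1 μg) was preincubated 30 min at 4 °C with competitor, then capture compound was added at 5 μM final (competitors 100 μM final) and equilibrated 1 h at 4 °C. Samples were UV-irradiated 10 min, pulled down on streptavidin beads and resolved by silver-stained SDS-PAGE.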

[12] = target: T1, Ribosyldihydronicotinamide dehydrogenase [quinone] (Homo sapiens); test: as §6, with “from human recombinant” for “from”, “NQO2” for “NQO2 in human liver microsomes”, “silver staining-based SDS PAGE” for “Western blot”; outline: as §7
[13] = target: T1, Ribosyldihydronicotinamide dehydrogenase [quinone] (Homo sapiens); test: Displacement of (S)-N4-(2-(4-(4-(4-methyl-3-(4-(pyridin-3-yl)pyrimidin-2-ylamino)phenylcarbamoyl)benzyl)piperazin-1-yl)ethyl)-N1-(15-oxo-19-((3aS,4S,6aR)-2-oxohexahydro-1H-thieno[3,4-d]imidazol-4-yl)-4,7,10-trioxa-14-azanonadecyl)-2-(4-(3-(trifluoromethyl)-3H-diazirin-3-yl)benzamido)succinamide from human recombinant NQO2 after 1 hr by silver staining-based SDS PAGE analysis; outline: as §7
[14] = Inhibition of human alpha thrombin using Boc-Val-Pro-Arg-AMC as substrate after 2 hrs by fluorometric analysis
Outline: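 Human α-thrombin at 5.5 ng/mL final with Boc-Val-Pro-Arg-AMC (15 μM) in 50 mM Tris pH 7.5, 150 mM NaCl, 0.05% Tween 20. Compound tested as 16 two-fold dilutions in DMSO, 2.5 mM to 75 nM. Incubated 2 h at room temperature; fluorescence read at ex 355, em 460 nm for percent inhibition.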

With `Cn1c(CNc2ccc(C(=N)N)cc2)nc2cc(C(=O)N(CCC(=O)O)c3ccccn3)ccc21` [DABIGATRAN] the Activity [1] was “Active”, the Activity [2] was “Active” and the Activity [3] was “Active”. The Activity [4] was “Active”, the Activity [5] was “Active” and the Activity [6] was “Active”. The Activity [7] was “Active”, the Activity [8] was “Active” and the Activity [9] was “Active”. The Activity [10] was “Active”, the Activity [11] was “Active” and the Activity [12] was “Active”. For the same molecule, the Activity [13] was “Active” and the IC50 [14] was 13.8 nM.
